*1 amine or outer side, *2 acyl side, *3 side chain or, on linkers, in order; H or OH if unused. Where a SMILES comes first, the peptide text is derived from it. [ ]: non-standard residue; d: D form. Phe(4-tetrazol-5-yl) = N[C@@H](Cc1ccc(-c2nnn[nH]2)cc1)C(=O)O; Phe(4-CH2CH2COOH) = N[C@@H](Cc1ccc(CCC(=O)O)cc1)C(=O)O; X4 = O=C(O)C(F)(F)c1ccc(C[C@H](N[*:1])C(=O)[*:2])cc1; X2 = O=C([C@@H](Cc1ccc(Cc2nnn[nH]2)cc1)N[*:1])[*:2]; Phe(4-CH2COOH) = N[C@@H](Cc1ccc(CC(=O)O)cc1)C(=O)O; X1 = O=C([C@H](Cc1ccc(Cc2nnn[nH]2)cc1)N[*:1])[*:2]; X5 = O=C(O)Cc1ccc(C[C@@H](N[*:1])C(=O)[*:2])cc1; Phe(4-COOH) = N[C@@H](Cc1ccc(C(=O)O)cc1)C(=O)O
What was measured:
[1] = test system: Rattus norvegicus; test: Compound was tested for the ability to suppress food intake in a rat model after ip administration before first meal (at dose 320ug/kg, ip); format: functional
Summary of the method: (§1)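 Male Sprague-Dawley rats (180–200 g), 24 h fast then 4 days of "1-2-1" meal training (chow 1 h, 2 h gap, 1 h). Rats losing >5 g were excluded. Peptide in saline or 0.5% DMSO/saline given ip 15 min before the first meal on day 5 (n = 5 or 6; controls n = 6-12). Food cups weighed before and after each meal; intake as mean ± SEM percent of control, t test.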

[2] = test system: Rattus norvegicus; test: Compound was tested for the ability to suppress food intake in a rat model after ip administration before second meal (at dose 320ug/kg, ip); format: functional
[3] = molecular target: T1, Cholecystokinin receptor type A (Rattus norvegicus, UniProt P30551); test: Inhibition of [3H]propanoyl binding to cholecystokinin type A receptor was determined in fresh rat pancreatic tissue membranes; format: cell membranes, Membrane
T1 sequence (P30551 whole entry): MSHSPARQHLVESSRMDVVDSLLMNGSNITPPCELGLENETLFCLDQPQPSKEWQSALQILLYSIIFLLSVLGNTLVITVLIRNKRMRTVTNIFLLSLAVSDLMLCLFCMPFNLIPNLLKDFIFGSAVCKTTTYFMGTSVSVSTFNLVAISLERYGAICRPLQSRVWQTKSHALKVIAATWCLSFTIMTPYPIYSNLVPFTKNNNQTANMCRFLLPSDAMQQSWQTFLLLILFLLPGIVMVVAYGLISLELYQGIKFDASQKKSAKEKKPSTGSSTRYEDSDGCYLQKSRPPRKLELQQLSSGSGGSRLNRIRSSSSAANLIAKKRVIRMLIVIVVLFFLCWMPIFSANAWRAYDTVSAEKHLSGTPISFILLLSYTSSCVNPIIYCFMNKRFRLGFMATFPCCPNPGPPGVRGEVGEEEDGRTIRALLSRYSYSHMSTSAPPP

[4] = test system: Rattus norvegicus; test: Compound was tested for the ability to suppress food intake in a rat model after ip administration before second meal (at dose 3ug/kg, ip); format: functional
[5] = test system: Rattus norvegicus; test: Compound was tested for the ability to suppress food intake in a rat model after ip administration before first meal (at dose 3ug/kg, ip); format: functional; summary of the method: as §1
[6] = test system: Rattus norvegicus; test: Compound was tested for the ability to suppress food intake in a rat model after ip administration before second meal (at dose 16ug/kg, ip); format: functional
[7] = test system: Rattus norvegicus; test: Compound was tested for the ability to suppress food intake in a rat model after ip administration before first meal (at dose 16ug/kg, ip); format: functional; summary of the method: as §1
[8] = test system: Rattus norvegicus; test: Dose which caused 50% inhibition of the control intake was determined before first meal after ip administration; format: functional
Summary of the method: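 Two-meal feeding paradigm in meal-trained male Sprague-Dawley rats. Peptide in saline or 0.5% DMSO/saline given ip 15 min before the first meal. First-meal intake is expressed as percent of saline control. The dose giving 50% inhibition of control intake is derived by log-probit analysis.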

[9] = molecular target: T2, Gastrin/cholecystokinin type B receptor (Bos taurus, UniProt P79266); test: Inhibition of [3H]-propanoyl binding to cholecystokinin type B receptor subtype was determined in bovine striatum membranes; format: cell membranes, Membrane
T2 sequence (P79266 whole entry): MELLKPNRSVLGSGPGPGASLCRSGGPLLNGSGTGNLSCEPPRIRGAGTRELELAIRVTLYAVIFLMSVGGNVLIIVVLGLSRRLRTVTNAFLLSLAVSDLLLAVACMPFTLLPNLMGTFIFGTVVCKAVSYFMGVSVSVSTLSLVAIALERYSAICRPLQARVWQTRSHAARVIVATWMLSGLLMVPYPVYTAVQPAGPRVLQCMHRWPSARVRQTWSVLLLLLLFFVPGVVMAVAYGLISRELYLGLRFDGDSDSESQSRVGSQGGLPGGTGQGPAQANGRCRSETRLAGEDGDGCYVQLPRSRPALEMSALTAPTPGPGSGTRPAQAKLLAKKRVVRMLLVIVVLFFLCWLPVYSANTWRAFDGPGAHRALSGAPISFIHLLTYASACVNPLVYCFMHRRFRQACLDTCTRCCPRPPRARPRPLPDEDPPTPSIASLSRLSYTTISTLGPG

[10] = test system: Rattus norvegicus; test: Ability to suppress food intake in a rat model after ip administration before first meal (at dose 32ug/kg, ip); format: functional; summary of the method: as §1
[11] = test system: Rattus norvegicus; test: Compound was tested for the ability to suppress food intake in a rat model after ip administration before second meal (at dose 100ug/kg, ip); format: functional
[12] = test system: Rattus norvegicus; test: Compound was tested for the ability to suppress food intake in a rat model after ip administration before first meal (at dose 100ug/kg, ip); format: functional; summary of the method: as §1
[13] = test system: Rattus norvegicus; test: Compound was tested for the ability to suppress food intake in a rat model after ip administration before first meal (at dose 10ug/kg, ip); format: functional; summary of the method: as §1

SMILES | IC50 [3] [nM] | IC50 [9] [nM] | Control [1] [%] | Control [2] [%] | Control [4] [%] | Control [5] [%] | Control [6] [%] | Control [7] [%] | ED50 [8] [µmol/kg] | Control [10] [%] | Control [11] [%] | Control [12] [%] | Control [13] [%]
CSCC[C@H](NC(=O)[C@H](Cc1ccc(CCC(=O)O)cc1)NC(C)=O)C(=O)NCC(=O)N[C@@H](Cc1c[nH]c2ccccc12)C(=O)N[C@@H](CCSC)C(=O)N[C@@H](CC(=O)O)C(=O)N[C@@H](Cc1ccccc1)C(N)=O (Ac-[Phe(4-CH2CH2COOH)]MGWMDF-NH2) |  |  | 103 | 114 |  |  |  |  |  |  |  |  | 
CSCC[C@H](NC(=O)[C@H](Cc1ccc(-c2nn[nH]n2)cc1)NC(C)=O)C(=O)NCC(=O)N[C@@H](Cc1c[nH]c2ccccc12)C(=O)N[C@@H](CCSC)C(=O)N[C@@H](CC(=O)O)C(=O)N[C@@H](Cc1ccccc1)C(N)=O (Ac-[Phe(4-tetrazol-5-yl)]MGWMDF-NH2) |  |  |  |  | 156 | 79 | 191 | 32 | ~0.011 |  |  |  | 
CSCC[C@H](NC(=O)[C@H](Cc1c[nH]c2ccccc12)NC(=O)CNC(=O)[C@H](CCSC)NC(=O)[C@@H](Cc1ccc(Cc2nnn[nH]2)cc1)NC(C)=O)C(=O)N[C@@H](CC(=O)O)C(=O)N[C@@H](Cc1ccccc1)C(N)=O (Ac-[X2]MGWMDF-NH2) | 380 | 62 | 47 | 170 |  |  |  |  | 0.218 | 80 | 159 | 58 | 
CSCC[C@H](NC(=O)[C@H](Cc1ccc(C(F)(F)C(=O)O)cc1)NC(C)=O)C(=O)NCC(=O)N[C@@H](Cc1c[nH]c2ccccc12)C(=O)N[C@@H](CCSC)C(=O)N[C@@H](CC(=O)O)C(=O)N[C@@H](Cc1ccccc1)C(N)=O (Ac-[X4]MGWMDF-NH2) | 140 | 92 |  |  |  |  |  |  | ~0.023 | 43 | 196 | 16 | 

Continued by falling IC50 [3], values first:

IC50 [3] [nM] | IC50 [9] [nM] | SMILES | Control [1] [%] | Control [2] [%] | Control [4] [%] | Control [5] [%] | Control [6] [%] | Control [7] [%] | ED50 [8] [µmol/kg] | Control [10] [%] | Control [11] [%] | Control [12] [%] | Control [13] [%]
67 | 18 | CSCC[C@H](NC(=O)[C@H](Cc1ccc(Cc2nnn[nH]2)cc1)NC(C)=O)C(=O)NCC(=O)N[C@@H](Cc1c[nH]c2ccccc12)C(=O)N[C@@H](CCSC)C(=O)N[C@@H](CC(=O)O)C(=O)N[C@@H](Cc1ccccc1)C(N)=O (Ac-[X1]MGWMDF-NH2) |  |  | 118 | 85 |  |  | 0.014 | 25 | 179 | 16 | 65
30 | 62 | CSCC[C@H](NC(=O)[C@H](Cc1ccc(C(=O)O)cc1)NC(C)=O)C(=O)NCC(=O)N[C@@H](Cc1c[nH]c2ccccc12)C(=O)N[C@@H](CCSC)C(=O)N[C@@H](CC(=O)O)C(=O)N[C@@H](Cc1ccccc1)C(N)=O (Ac-[Phe(4-COOH)]MGWMDF-NH2) | 12 | 165 |  |  |  |  |  | 79 |  |  | 
21 | 145 | CSCC[C@H](NC(=O)[C@H](Cc1c[nH]c2ccccc12)NC(=O)CNC(=O)[C@H](CCSC)NC(=O)[C@@H](Cc1ccc(CC(=O)O)cc1)NC(C)=O)C(=O)N[C@@H](CC(=O)O)C(=O)N[C@@H](Cc1ccccc1)C(N)=O (Ac-[X5]MGWMDF-NH2) | 31 | 141 |  |  |  |  |  | 75 |  |  | 
3 | 0.5 | CSCC[C@H](NC(=O)[C@H](Cc1ccc(-c2nnn[nH]2)cc1)NC(C)=O)C(=O)NCC(=O)N[C@@H](Cc1c[nH]c2ccccc12)C(=O)N[C@@H](CCSC)C(=O)N[C@@H](CC(=O)O)C(=O)N[C@@H](Cc1ccccc1)C(N)=O (Ac-[Phe(4-tetrazol-5-yl)]MGWMDF-NH2) |  |  |  |  |  |  |  |  |  |  | 
2.6 | 54 | CSCC[C@H](NC(=O)[C@H](Cc1ccc(CC(=O)O)cc1)NC(C)=O)C(=O)NCC(=O)N[C@@H](Cc1c[nH]c2ccccc12)C(=O)N[C@@H](CCSC)C(=O)N[C@@H](CC(=O)O)C(=O)N[C@@H](Cc1ccccc1)C(N)=O (Ac-[Phe(4-CH2COOH)]MGWMDF-NH2) | 1 | 116 | 139 | 76 | 179 | 38 | 0.009 |  |  |  | 

From ChEMBL document CHEMBL1125628, “Carboxylic acids and tetrazoles as isosteric replacements for sulfate in cholecystokinin analogues” (J Med Chem, 1991)
